Activity calls are given as the source filed them. The calls are words filed in the database; no cut-off is given here.
How the values were obtained:
Saccharomyces cerevisiae [1] = assay: Antimicrobial activity against Saccharomyces cerevisiae YCG198 harboring Saccharomyces cerevisiae Y8205 MATalpha PDR1delta::NAT PDR3 delta::URA3 assessed as growth inhibition at 100 uM after 18 hrs; type: functional; conditions: YCG198, 18 h, read-out: GI
In short: (§1)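 Stationary-phase yeast grown in synthetic complete medium, diluted to 5 × 10^5 cells/mL, then exposed 18 h at 30 °C to seven-point half-log dilutions from DMSO stocks (final 100 to 0.01 μM; one extended series topped at 300 μM). DMSO (1% or 3%) served as control. Growth was read as OD590, and residual growth = OD/OD_DMSO × 100. Mean ± standard error of two independent experiments in triplicate; IC50 from curve fit.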

HL-60 = assay: Cytotoxicity against human HL60 cells assessed as growth inhibition after 2 days by MTT assay; type: functional, cell-based; conditions: HL-60, 48 h
Saccharomyces cerevisiae [2] = assay: Antimicrobial activity against Saccharomyces cerevisiae YCG198 harboring Saccharomyces cerevisiae Y8205 MATalpha PDR1delta::NAT PDR3 delta::URA3 assessed as growth inhibition after 18 hrs; type: functional, organism-based; conditions: YCG198, 18 h; in short: as §1
Saccharomyces cerevisiae [3] = assay: Antimicrobial activity against wild type Saccharomyces cerevisiae YCG117 harboring Saccharomyces cerevisiae Y8205 MATalpha ura3delta0::NAT assessed as growth inhibition at 0.01 to 100 uM after 18 hrs; type: functional, organism-based; in short: as §1
Saccharomyces cerevisiae [4] = assay: Antimicrobial activity against Saccharomyces cerevisiae YCG198 harboring Saccharomyces cerevisiae Y8205 MATalpha PDR1delta::NAT PDR3 delta::URA3 assessed as growth inhibition at 0.01 to 100 uM after 18 hrs; type: functional, organism-based; in short: as §1

SMILES | inhibition of growth at 100 µM (Saccharomyces cerevisiae [1]) | IC50 (HL-60) | IC50 (Saccharomyces cerevisiae [2]) | growth inhibition (GI) (Saccharomyces cerevisiae [3]) | growth inhibition (GI) (Saccharomyces cerevisiae [4])
COc1c(O)c(C)c(C/C=C(\C)CCCCCCc2ccccc2)oc1=O [LEHUALIDE F] | 60% | 6.2 µM | 44 µM | – | –
COc1c(O)c(C)c(C/C=C(\C)CCCCCCCCc2ccccc2)oc1=O [LEHUALIDE G] | 68% | 5.4 µM | – | inactive | –
COc1c(C)c(CCCCCCCCCCSC(C)=O)oc(=O)c1OC [LEHUALIDE H] | – | 14.6 µM | – | inactive | inactive
COc1c(C)c(CCCCCCCCCCSC)oc(=O)c1OC [LEHUALIDE I] | 67% | 10.8 µM | – | inactive | –

Reference: ChEMBL document CHEMBL1773041, “Lehualides E-K, cytotoxic metabolites from the Tongan marine sponge Plakortis sp” (J Nat Prod, 2011)
